Test results published in ChEMBL document CHEMBL5653632, “PRMT5 inhibition disrupts splicing and stemness in glioblastoma” (Nat Commun, 2021).
Active and inactive are the calls of the source. The calls are words filed in the database; no cut-off is given here.

Columns and labels:
[1] = Antiproliferative activity against human G584 cells incubated for 9 to 12 days by IncuCyte zoom live-cell imaging analysis; format: functional, cell-based
Method in brief: (§1)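 Adherent GSC lines on poly-L-ornithine/laminin in serum-free EGF/bFGF medium were exposed to nine concentrations from 3 nM to 30 µM, with three technical replicates per dose. Exposure lasted 9–20 days until DMSO controls were confluent, with drug-containing medium refreshed every 5 days. IncuCyte confluence was normalized to DMSO. Curves were built at the 95th percentile of DMSO time-to-confluence, and AAC was derived with PharmacoGx.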

[2] = Antiproliferative activity against human BT301 cells incubated for 9 to 12 days by IncuCyte zoom live-cell imaging analysis; format: functional, cell-based
[3] = Antiproliferative activity against human G719 cells incubated for 9 to 12 days by IncuCyte zoom live-cell imaging analysis; format: functional, cell-based; method in brief: as §1
[4] = test system: G411; assay: Inhibition of cell growth in human G411 cells pretreated with compound for 14 days followed by compound washout and measured after 14 days; format: functional, cell-based; conditions: time 14.0 day
Method in brief: (§2)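 GSC lines were treated with 1 µM for 14 days. Compound was then washed out, and growth was followed for a further 14 days.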

[5] = Antiproliferative activity against human G876 cells incubated for 9 to 12 days by IncuCyte zoom live-cell imaging analysis; format: functional, cell-based
Method in brief: (§3)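 Adherent culture on poly-L-ornithine/laminin in serum-free NS-A medium with EGF and bFGF (10 ng/mL each) and heparin. Nine concentrations (3 nM–30 µM), three technical replicates per dose, DMSO control, medium and drug refreshed every 5 days, run until DMSO wells were confluent (9–20 days). Confluence was imaged live and normalized to DMSO. Curves were taken at the 95th percentile of time to DMSO confluence, and AAC was calculated.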

[6] = Antiproliferative activity against human BT189 cells incubated for 9 to 12 days by IncuCyte zoom live-cell imaging analysis; format: functional, cell-based
[7] = Antiproliferative activity against human G752 cells incubated for 9 to 12 days by IncuCyte zoom live-cell imaging analysis; format: functional, cell-based; method in brief: as §1
[8] = test system: G561; assay: Inhibition of cell growth in human G561 cells pretreated with compound for 14 days followed by compound washout and measured after 14 days; format: functional, cell-based; conditions: time 14.0 day; method in brief: as §2
[9] = Antiproliferative activity against human G571 cells incubated for 9 to 12 days by IncuCyte zoom live-cell imaging analysis; format: functional, cell-based; method in brief: as §1
[10] = Antiproliferative activity against human G567 cells incubated for 9 to 12 days by IncuCyte zoom live-cell imaging analysis; format: functional, cell-based; method in brief: as §1
[11] = Antiproliferative activity against human G637 cells incubated for 9 to 12 days by IncuCyte zoom live-cell imaging analysis; format: functional, cell-based; method in brief: as §1
[12] = Antiproliferative activity against human G583 cells incubated for 9 to 12 days by IncuCyte zoom live-cell imaging analysis; format: functional, cell-based; method in brief: as §3
[13] = Antiproliferative activity against human BT94 cells incubated for 9 to 12 days by IncuCyte zoom live-cell imaging analysis; format: functional, cell-based
[14] = test system: G837; assay: Inhibition of cell growth in human G837 cells pretreated with compound for 14 days followed by compound washout and measured after 14 days; format: functional, cell-based; conditions: time 14.0 day; method in brief: as §2
[15] = Antiproliferative activity against human G613 cells incubated for 9 to 12 days by IncuCyte zoom live-cell imaging analysis; format: functional, cell-based; method in brief: as §1
[16] = test system: G583; assay: Inhibition of cell growth in human G583 cells pretreated with compound for 14 days followed by compound washout and measured after 14 days; format: functional, cell-based; conditions: time 14.0 day; method in brief: as §2
[17] = Antiproliferative activity against human BT119 cells incubated for 9 to 12 days by IncuCyte zoom live-cell imaging analysis; format: functional, cell-based
[18] = test system: G729; assay: Induction of senescence in human G729 cells at 1 uM after 5 days by SA-beta-galactosidase based assay; format: functional, cell-based; conditions: time 5.0 day
Method in brief: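 GSCs were treated at 1 µM for 5 days, with SGC2096 and DMSO as controls and n = 3. Cells were fixed in 4% paraformaldehyde for 5 min at RT, stained overnight with SA-β-gal solution, and counterstained with nuclear fast red. Blue cells were counted as a fraction of total cells.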

[19] = Antiproliferative activity against human BT238 cells incubated for 9 to 12 days by IncuCyte zoom live-cell imaging analysis; format: functional, cell-based
[20] = Antiproliferative activity against human BT67 cells incubated for 9 to 12 days by IncuCyte zoom live-cell imaging analysis; format: functional, cell-based
[21] = Toxicity in NSG mouse assessed as body weight loss at 50 mg/kg, po administered every other day for 3 weeks; format: organism-based; conditions: in vivo, 504 h
[22] = test system: G411; assay: Antitumor activity against human G411 cells xenografted in NSG mouse assessed as reduction in dense cell growth at 50 mg/kg, po administered as 3 days on and 4 days off schedule for 4 cycles; format: functional, organism-based; conditions: time 28.0 day
Method in brief: (§4)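 Female NSG mice aged 5–10 weeks received 2 × 10^4 G411 GSCs stereotaxically into the forebrain (2 mm lateral, 1 mm posterior to bregma, 3 mm deep). From 1 week post-implant, mice got 50 mg/kg by oral gavage in 1% HEC/0.25% Tween 80/0.05% antifoam, 3 days on/4 off, for 4 cycles or until endpoint. Endpoint brains went to H&E; tumor tissue went to SDMA western blot.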

[23] = Drug concentration in NSG mouse brain at 100 mg/kg, po measured after 24 hrs; format: ADME, organism-based; conditions: read-out: Ct
Method in brief: (§5)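 Single oral gavage to NSG mice (n = 3) at 25, 50 or 100 mg/kg; a 10× DMSO stock was diluted into 1% HEC/0.25% Tween 80/0.05% antifoam. Sacrifice at 24 h. Plasma came from cardiac-puncture blood. Brains were taken after PBS transcardiac perfusion and flash frozen. LC-MS quantitation used a 10-point standard curve of 10–10,000 ng/mL.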

[24] = test system: G411; assay: In vivo inhibition of PRMT5 in human G411 cells xenografted in NSG mouse assessed as reduction in SDMA level at 50 mg/kg, po administered as 3 days on and 4 days off schedule for 4 cycles; format: functional, organism-based; conditions: time 28.0 day; method in brief: as §4
[25] = Toxicity in NSG mouse assessed as tolerability at 50 mg/kg, po administered as 3 days on and 4 days off schedule and measured upto 8 weeks; format: organism-based; conditions: in vivo, 1344 h
Method in brief: (§6)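 NSG mice, 3 per group, dosed orally in weekly cycles of 3 days on and 4 days off. Weight and condition were recorded twice weekly. Mice losing more than 20% body weight were sacrificed.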

[26] = test system: G411; assay: Antitumor activity against human G411 xenografted in NSG mouse assessed as mean survival time at 50 mg/kg, po administered as 3 days on and 4 days off schedule for 4 cycles (reference value: 30 days); format: functional; conditions: time 28 day
Method in brief: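 Female NSG mice, 5–10 weeks old, 12 per group. 2 × 10^4 G411 cells were injected stereotactically into the forebrain, 3 mm deep. Oral gavage started 1 week later in vehicle of 1% HEC/0.25% Tween 80/0.05% antifoam, given daily for 3 days then 4 days off, for 4 cycles or until end point. Mice were euthanized at neurological symptoms with domed head. Survival was compared by log-rank test.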

[27] = Drug concentration in NSG mouse plasma at 100 mg/kg, po measured after 24 hrs; format: ADME, organism-based; method in brief: as §5
[28] = Antiproliferative activity against human BT50 cells incubated for 9 to 12 days by IncuCyte zoom live-cell imaging analysis; format: functional, cell-based
[29] = Toxicity in NSG mouse assessed as body weight loss at 50 mg/kg, po administered as 3 days on and 4 days off schedule and measured upto 8 weeks; format: organism-based; conditions: in vivo, 1344 h; method in brief: as §6

For `O=C(NC[C@H](O)CN1CCc2ccccc2C1)c1ccnc(NC2CCC2)c1`, which IC50 [1] is on record?
Its IC50 is 39000 nM.

And the IC50 [2]?
Its IC50 is 100 nM.

And the IC50 [3]?
The IC50 was 9230 nM.

What about the inhibition [4] of the same compound?
The inhibition was “inactive”.

And the IC50 [5]?
The IC50 was 2450 nM.

And the IC50 [6]?
Its IC50 is 110 nM.

And the EC50 [7]?
Its EC50 is 50 nM.

And the inhibition [8]?
The inhibition was “inactive”.

And the IC50 [9]?
The IC50 was 45600 nM.

What about the IC50 [10] of the same compound?
The IC50 was 29300 nM.

And the IC50 [11]?
The IC50 was 340 nM.

And the EC50 [12]?
Its EC50 is 440 nM.

And the IC50 [13]?
The IC50 was 60 nM.

And the inhibition [14]?
Its inhibition is “inactive”.

What about the IC50 [15] of the same compound?
Its IC50 is 19200 nM.

And the inhibition [16]?
Its inhibition is “Active”.

And the IC50 [17]?
The IC50 was 8640 nM.

What about the Activity [18] of the same compound?
The Activity was “Active”.

What about the IC50 [19] of the same compound?
Its IC50 is 150 nM.

What about the IC50 [20] of the same compound?
The IC50 was 50 nM.

Which results are given for `Nc1ncnc2c1ccn2[C@@H]1O[C@H]([C@H](O)c2ccccc2)[C@@H](O)[C@H]1O`?
IC50 [5]: 30 nM; Activity [21]: > 20%; Activity [22]: Active; concentration at 24 h [23]: 269 nM; inhibition [24]: Active; Activity [25]: Non-Toxic; EC50 [12]: 15 nM; IC50 [17]: 230 nM; Activity [18]: Active; Time [26]: 37 days; concentration at 24 h [27]: 159 nM; IC50 [28]: 20 nM; Activity [29]: < 10%
